The chains are these.
B1: NELF-E aptamer (parent)
chain: CCCAACGACUGCCGAGCGAGAUUACGCUUGAGCGCCCCACUGAGGAUGCCCACGGGCGAUUGGGGCACGG

In this data set the parent is B1. The data set can be described thus: HiTS-RAP. Particulars: with NELF-E (Drosophila). The procedure, abridged: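 Aptamer DNA templates carrying a T7 promoter and ter site were sequenced on an Illumina GAIIx flowcell, then transcribed in situ by T7 RNA polymerase and halted by GST-Tus (30 minutes, 37°C). Clusters were imaged after 30-minute room-temperature equilibration with NELF-E-mOrange at 0.064 to 1000 nM in HEPES binding buffer, and only the first binding curve was used. Intensities were normalised to sequencing intensity and averaged per sequence. Kd came from weighted Hill fits, keeping fits with variance below 1,000,000.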
A word on the Kd: it is the equilibrium constant for the complex coming apart. Consider G11U A15U, for which the equilibrium dissociation constant (Kd) was 7.47 nM.

Take G11U A15G: the dissociation constant (Kd) came to 6.22 nM. The same measure for U10G G65U: 6.08 nM; for U10G G65A: 4.82 nM; for U10G G65C: 17 nM.

In the case of G11U A19U, the dissociation constant (Kd) was 7.3 nM. Under G11U A19G stands 6.05 nM; under U10G G58U, 8.62 nM. As to C9G U41G, the Kd came out at 6.14 nM. For C9G U41A, the equilibrium dissociation constant (Kd) stood at 79.4 nM. Turning to C9G U41C, the Kd is 80.7 nM. The same measure for U10A C13G: 5.83 nM; for C9G C53U: 4.66 nM; for C9G C27U: 4.83 nM.

Turning to G11A G14A, the Kd was found to be 6.34 nM.

In the case of G11A G14U, the Kd amounted to 6.48 nM. Under G11A U28C stands 9.79 nM; under C9G G16U, 6.45 nM; under C9G G16A, 5.72 nM. Take U10G A46G: the dissociation constant (Kd) was determined as 38.8 nM. Under U10G A46U stands 65.4 nM; under C9U G16U, 7.34 nM. The same measure for C9G U10A: 6.51 nM. Under C9G U10G stands 5.46 nM.

As to C9G U10C, the Kd is 5.98 nM. For U10A A67U, the dissociation constant (Kd) came to 9.22 nM.

Regarding U10A A67G, the dissociation constant (Kd) was determined as 4.3 nM. The same measure for C9G C25G: 6.33 nM; for C9G C25U: 7.05 nM. Under C9G G64A stands 8.13 nM; under C9G G64U, 8.07 nM; under C9G G64C, 5.75 nM. Under U10G A59G stands 57.3 nM; under U10G A59U, 71.4 nM; under G11A U41C, 83.6 nM. As for G11A U41A, the Kd worked out at 77 nM. Under G11A U41G stands 6.14 nM; under C9U, 5.19 nM; under U10G G44U, 9.69 nM. The same measure for U10G G44C: 34.8 nM; for U10G G44A: 45.2 nM; for U10G U41A: 82.6 nM.

For the variant U10G U41G, the equilibrium dissociation constant (Kd) turned out to be 5.17 nM.

Turning to U10G U41C, the Kd was determined as 76.2 nM. The same measure for U10C U61A: 33.1 nM; for U10C U61C: 41.4 nM.

Regarding C9G C49U, the Kd was 23.1 nM. Under G11A stands 5.29 nM. Under G11U stands 5.7 nM; under G11C, 6.3 nM; under U10G G48A, 8.83 nM. As for U10G G48U, the dissociation constant Kd was 6.92 nM. Under G11A G18A stands 7.8 nM.

For the variant C9G U22C, the Kd came out at 6.33 nM.

Consider C9G U22G, for which the Kd was 5.5 nM. The same measure for U10G U23C: 4.23 nM; for U10G U23G: 5.1 nM. Under U10G U23A stands 5.14 nM; under U10G G16A, 5.62 nM. Under U10G G16U stands 6.08 nM; under U10G G16C, 6.96 nM; under U10G G11C, 5.59 nM. For U10G G11A, the Kd was 6.15 nM. The same measure for U10G G11U: 5.48 nM. Under C9U C17G stands 6.19 nM; under C9G G34A, 9.14 nM; under U10G G42U, 23.2 nM. The same measure for U10G G42A: 42.8 nM. For the variant G11A C13G, the Kd is 6.15 nM.

Turning to G11A C13U, the dissociation constant Kd came to 5.33 nM. Under U10G C53A stands 5.46 nM. Under U10G C53U stands 3.77 nM. Under U10G C53G stands 6.55 nM; under U10G A15U, 5.99 nM. As for U10G A15G, the Kd is 4.72 nM. Regarding U10G A15C, the Kd was determined as 3.77 nM. Turning to U10G G56U, the Kd was found to be 5.31 nM. Under U10G G56A stands 9.45 nM; under U10G G56C, 27.1 nM. The same measure for U10G G32U: 5.18 nM; for U10G G32A: 4.44 nM; for U10G G32C: 4.38 nM. Under C9U U29G stands 5.3 nM; under U10C U22G, 5.75 nM; under U10G U22C, 4.95 nM. Regarding U10G U22G, the equilibrium dissociation constant (Kd) was 4.87 nM. The same measure for U10G U22A: 5.58 nM; for U10C C12G: 5.94 nM.

As for U10A A24G, the equilibrium dissociation constant (Kd) came out at 5.63 nM. The same measure for U10C C53U: 3.84 nM; for U10C G55U: 9.22 nM; for U10C G55A: 8.56 nM. The same measure for U10A G14U: 6.38 nM; for U10A G14A: 7.05 nM. The same measure for U10C C13G: 5.55 nM; for U10A G26A: 5.22 nM. For C9G G63U, the equilibrium dissociation constant (Kd) was 10.3 nM. Under C9G G63A stands 15.9 nM.

C9G G18A: the Kd turned out to be 6.15 nM.

As for C9G G18U, the dissociation constant Kd is 6.65 nM. As to G11A G20U, the Kd amounted to 8.59 nM.

Take C9G C13U: the Kd was 5.15 nM. U10A U22G: the Kd came out at 5.49 nM.

As to U10G C36U, the Kd worked out at 6.99 nM. Regarding U10G C36A, the dissociation constant Kd turned out to be 9.48 nM.

For U10G C36G, the Kd amounted to 6.55 nM.

With U10G G18A, the Kd was 5.37 nM. With U10G G18U, the dissociation constant Kd is 5.3 nM. As for U10G A19G, the dissociation constant (Kd) was determined as 5.12 nM. The same measure for U10G A19U: 4.96 nM. For the variant U10G G63U, the dissociation constant (Kd) came to 10.9 nM. Under U10G G63C stands 43 nM; under U10G G63A, 16.5 nM; under U10G C13G, 4.78 nM. Under U10G C13A stands 5.77 nM; under U10G C13U, 4.7 nM.

With U10G G26C, the equilibrium dissociation constant (Kd) amounted to 17.4 nM. Under U10G G26U stands 5.07 nM; under U10G G26A, 4.15 nM; under U10G G62A, 16.9 nM. Under U10G G62U stands 6.99 nM; under U10G G62C, 67.3 nM; under U10A A19G, 6.65 nM. Under C9G G32A stands 4.88 nM; under C9G C35G, 7.59 nM. As to C9G C35U, the Kd came out at 14.3 nM. With U10C A24G, the Kd is 5.38 nM. Under C9G C66U stands 5.54 nM. As to C9U C12G, the equilibrium dissociation constant (Kd) was determined as 6.92 nM. Regarding U10C G14U, the Kd is 4.95 nM.

In the case of C9G G42A, the Kd came to 56.8 nM. For the variant C9G G42U, the Kd was determined as 7.6 nM. Consider C9G U47A, for which the dissociation constant Kd amounted to 11.9 nM. The same measure for C9G U47G: 5.29 nM. Under G11A G16U stands 6.64 nM. Under C9G G11U stands 6 nM; under C9G G11A, 6.35 nM; under G11C C12G, 5.71 nM. Regarding C9G U61C, the Kd amounted to 89.2 nM. For the variant C9G U61A, the Kd worked out at 35.2 nM. The same measure for G11A U22G: 6.03 nM; for U10A U61A: 26 nM.

In the case of U10G C50A, the dissociation constant (Kd) was determined as 16.6 nM. Under U10G C50U stands 14 nM; under U10G C50G, 7.26 nM; under C9G G56A, 7.64 nM.

As to C9G G56U, the Kd came to 6.71 nM.

Consider U10G C27A, for which the dissociation constant Kd was determined as 5.02 nM. U10G C27U: the Kd worked out at 3.87 nM. As to U10G C27G, the dissociation constant Kd was determined as 4.93 nM. The same measure for U10C G11U: 5.91 nM. Under U10G G34A stands 6.95 nM. Under U10G G34U stands 5.54 nM; under U10G G34C, 13.2 nM.

U10G U29A: the equilibrium dissociation constant (Kd) amounted to 4.58 nM. On to U10G U29G, for which the dissociation constant (Kd) turned out to be 5.05 nM.

U10G U29C: the Kd was 4.67 nM. Under C9G C33U stands 5.9 nM; under C9G C37A, 15.8 nM. Under C9G C37U stands 16.1 nM; under C9G G14U, 6.47 nM. The same measure for C9G G14A: 6.55 nM; for U10G U60A: 8.76 nM. Regarding U10G U60G, the dissociation constant (Kd) amounted to 6.36 nM.

With U10G U60C, the equilibrium dissociation constant (Kd) came to 8.47 nM.

For C9G G20U, the Kd turned out to be 7.26 nM. Under C9G G20A stands 6.64 nM.
